Laboratory results reported in ChEMBL document CHEMBL1649328, “Assessment of pandemic and seasonal influenza A (H1N1) virus susceptibility to neuraminidase inhibitors in three enzyme activity inhibition assays” (Antimicrob Agents Chemother, 2010).

Assays:
[1] = tested on: Influenza A virus; experiment: Ratio of IC50 for influenza A (A/North Carolina/01/2009 (H1N1)) virus harboring neuraminidase H275Y mutant to IC50 for influenza A (A/Washington/29/2009 (H1N1)) virus expressing wild type enzyme by MUNANA substrate based fluorometric assay; format: functional
[2] = tested on: Influenza A virus; experiment: Antiviral activity against influenza A (A/Montana/02/2009 (H1N1)) virus harboring neuraminidase H275Y mutant after 16 to 18 hrs by fetuin substrate based colorimetric assay; format: functional, organism-based
Procedure, shortened: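 Colorimetric NA inhibition with fetuin substrate. Virus was diluted in NA-Star buffer (26 mM MES, 4 mM CaCl2, pH 6.0) to give OD549 of 0.4–0.8 after 18 h. It was preincubated with ten half-log inhibitor dilutions (0.03–1,000 nM final) for 1 h at 37°C, then with fetuin (5.5 mg/ml final) for 16–18 h at 37°C. Released sialic acid was read at 549 nm after periodate/TBA reaction and butanol extraction. IC50 came from a Vmax·[1−x/(K+x)] fit, mean of ≥2 experiments.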

[3] = tested on: Influenza A virus; experiment: Antiviral activity against influenza A (A/Osaka/180/2009 (H1N1)) virus harboring neuraminidase H275Y mutant after 30 mins by MUNANA substrate based fluorometric assay; format: functional, organism-based
Procedure, shortened: (§1)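 Fluorometric NA inhibition with MUNANA (100 μM final). Titrated virus in NA-Star buffer (26 mM MES, 4 mM CaCl2, pH 6.0) was preincubated with ten half-log inhibitor dilutions (0.03–1,000 nM final) for 30 min at 37°C, then with substrate for 30 min at 37°C. The reaction was stopped with 0.1 M glycine in 25% ethanol, pH 10.7, and 4-methylumbelliferone was read at ex 365/em 450 nm. IC50 came from a Vmax·[1−x/(K+x)] fit, mean of ≥3 experiments.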

[4] = tested on: Influenza A virus; experiment: Antiviral activity against influenza A (A/Hong Kong/2369/2009 (H1N1)) virus harboring neuraminidase H275Y mutant after 30 mins by MUNANA substrate based fluorometric assay; format: functional, organism-based; procedure, shortened: as §1
[5] = tested on: Influenza A virus; experiment: Ratio of IC50 for influenza A (A/Singapore/91/2009 (H1N1)) virus harboring neuraminidase H275Y mutant to IC50 for influenza A (A/Washington/29/2009 (H1N1)) virus expressing wild type enzyme by NA-star substrate based chemiluminescent assay; format: functional
Procedure, shortened: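 Chemiluminescent NA inhibition in MES 26 mM/CaCl2 4 mM buffer, pH 6.0. […] Luminescence read for 0.1 s. IC50 from the fit y = Vmax·{1 − [x/(K + x)]}, mean of ≥3 experiments. Ratio is the H275Y variant IC50 over the pandemic wild-type reference IC50.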

[6] = tested on: Influenza A virus; experiment: Ratio of IC50 for influenza A (A/Osaka/180/2009 (H1N1)) virus harboring neuraminidase H275Y mutant to IC50 for influenza A (A/Washington/29/2009 (H1N1)) virus expressing wild type enzyme by NA-star substrate based chemiluminescent assay; format: functional
[7] = tested on: Influenza A virus; experiment: Ratio of IC50 for influenza A (A/North Carolina/01/2009 (H1N1)) virus harboring neuraminidase H275Y mutant to IC50 for influenza A (A/Washington/29/2009 (H1N1)) virus expressing wild type enzyme by fetuin substrate based colorimetric assay; format: functional
[8] = tested on: Influenza A virus; experiment: Ratio of IC50 for influenza A (A/Osaka/180/2009 (H1N1)) virus harboring neuraminidase H275Y mutant to IC50 for influenza A (A/Washington/29/2009 (H1N1)) virus expressing wild type enzyme by MUNANA substrate based fluorometric assay; format: functional
[9] = tested on: Influenza A virus; experiment: Antiviral activity against influenza A (A/Singapore/57/2009 (H1N1)) virus harboring neuraminidase H275Y mutant after 30 mins by MUNANA substrate based fluorometric assay; format: functional, organism-based; procedure, shortened: as §1

C/C=C\[C@@H]1C[C@H](C(=O)O)N[C@H]1[C@@H](NC(C)=O)[C@](C)(CCC)OC
Ratio IC50 [1]: 4 | IC50 [2]: 1.89 nM | IC50 [3]: 2.44 nM | IC50 [4]: 1.67 nM | Ratio IC50 [5]: 1 | Ratio IC50 [6]: 3 | Ratio IC50 [7]: 2 | Ratio IC50 [8]: 5 | IC50 [9]: 1.39 nM

CCC(CC)[C@H](NC(C)=O)[C@@H]1[C@H](O)[C@@H](C(=O)O)C[C@H]1NC(=N)N [PERAMIVIR ANHYDROUS]
Ratio IC50 [1]: 831 | IC50 [2]: 83.4 nM | IC50 [3]: 97.6 nM | IC50 [4]: 128 nM | Ratio IC50 [5]: 1 | Ratio IC50 [6]: 93 | Ratio IC50 [7]: 140 | Ratio IC50 [8]: 488 | IC50 [9]: 122 nM
